Results as given in ChEMBL document CHEMBL3804757, “Cystoseira usneoides: A Brown Alga Rich in Antioxidant and Anti-inflammatory Meroditerpenoids” (J Nat Prod, 2016).

Legend:
[1] = Cytotoxicity against human THP1 cells assessed as cell viability at 5 to 10 uM after 48 hrs by SRB assay; assay type: cell-based; conditions: thp-1, 48 h
[2] = Antioxidant activity assessed as ABTS free radical scavenging activity after 6 mins by ABTS free radical decolorization assay relative to Trolox; assay type: physicochemical; set-up: concentration or dose not given beside the values; conditions: 0.1 h
Method in brief: (§1)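 ABTS•+ generated by mixing 7 mM ABTS with 2.45 mM potassium persulfate (1:1) and holding 12–18 h in the dark at room temperature. It was then diluted in EtOH to A734 0.70 ± 0.02. 100 μL ethanolic compound was added to 2 mL of radical solution, and A734 read after 6 min against an EtOH control. % inhibition = [(A0−A1)/A0]×100, done in triplicate; Trolox served as standard.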

[3] = Antiinflammatory activity against human THP1 cells assessed as inhibition of LPS-induced TNFalpha production pretreated for 1 hr before LPS challenge at 10 uM measured after 24 hrs by ELISA; assay type: functional, THP-1; set-up: scale not given: the % may be the effect or the level left
Method in brief: (§2)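 THP-1 cells (RPMI 1640, 10% FBS) differentiated to macrophages with PMA 0.2 μM final for 3 days, washed with cold PBS, then pre-incubated 1 h with compound diluted from DMSO stocks (0.1% DMSO). Stimulated with LPS at 1 μg/mL final. Supernatants taken after 24 h and TNF-α measured by ELISA. Dexamethasone 1 μM as positive control; an unstimulated control was included. Values are mean ± SE of four determinations.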

[4] = Antiinflammatory activity against human THP1 cells assessed as inhibition of LPS-induced TNFalpha production pretreated for 1 hr before LPS challenge at 8 uM measured after 24 hrs by ELISA; assay type: functional, THP-1; set-up: scale not given: the % may be the effect or the level left; method in brief: as §2
[5] = Antiinflammatory activity against human THP1 cells assessed as inhibition of LPS-induced TNFalpha production pretreated for 1 hr before LPS challenge at 5 uM measured after 24 hrs by ELISA; assay type: functional, THP-1; set-up: scale not given: the % may be the effect or the level left; method in brief: as §2
[6] = Antioxidant activity assessed as ABTS free radical scavenging activity after 6 mins by ABTS free radical decolorization assay; assay type: physicochemical; method in brief: as §1

Row | Structure (SMILES) | Activity [1] | Activity [2] [%] | Activity [3] [%] | Activity [4] [%] | Activity [5] [%] | EC50 [6] [µM]
1 | COc1c(C)cc(O)cc1C/C=C(\C)CC(=O)/C=C(\C)CC/C=C(\C)CCC(O)C(C)(C)O (stereo not drawn) | Non-toxic | 37 | 21 |  |  | 
2 | COc1c(C)cc(O)cc1C/C=C(\C)CC(=O)/C=C(/C)CCCC(C)C(=O)CC(O)C(C)(C)O (stereo not drawn) | Non-toxic | 37 |  | 21 |  | 
3 | COc1c(C)cc(O)cc1C/C=C(\C)CC(=O)/C=C(/C)CCC[C@@]1(C)O[C@H](C(C)(C)O)C[C@H]1O | Non-toxic | 62 |  | 21 |  | 
4 | C/C(=C/C(=O)C/C(C)=C/Cc1cc(O)cc(C)c1O)CCCC(C)(O)C(=O)/C=C/C(C)(C)O (stereo not drawn) | Non-toxic | 81 | 81 |  |  | 
5 | COc1c(C)cc(O)cc1C/C=C(\C)CC(=O)/C=C(/C)CC/C=C(\C)C(O)CC1OC1(C)C (stereo not drawn) | Non-toxic | 37 |  | 21 |  | 
6 | C/C(=C\C(=O)C/C(C)=C/Cc1cc(O)cc(C)c1O)CCCC(C)(O)C(=O)/C=C/C(C)(C)O (stereo not drawn) | Non-toxic | 87 | 69 |  |  | 
7 | COc1c(C)cc(O)cc1C/C=C(\C)CC(=O)/C=C(\C)C(O)CCC(C)(O)C(=O)/C=C/C(C)(C)O (stereo not drawn) | Non-toxic | 62 |  | 79 |  | 
8 | COc1c(C)cc(O)cc1C/C=C(\C)CC(=O)/C=C(/C)CCC[C@@]1(C)O[C@@H](C(C)(C)O)CC1=O |  | 62 |  |  |  | 
9 | C/C(=C/C(=O)C/C(C)=C/Cc1cc(O)cc(C)c1O)CCCC(C)C(=O)/C=C/C(C)(C)O (stereo not drawn) | Non-toxic | 77 | 21 |  |  | 
10 | COc1c(C)cc(O)cc1C/C=C(\C)CC(=O)/C=C(/C)CC/C=C(\C)CCC(O)C(C)(C)O (stereo not drawn) | Non-toxic | 62 |  |  | 59 | 
11 | C/C(=C\C(=O)C/C(C)=C/Cc1cc(O)cc(C)c1O)CCCC(C)C(=O)/C=C/C(C)(C)O (stereo not drawn) | Non-toxic | 77 |  |  | 53 | 
12 | COc1c(C)cc(O)cc1C/C=C(\C)CC(=O)/C=C(\C)CCC[C@@]1(C)O[C@@H](C(C)(C)O)CC1=O |  | 37 |  |  |  | 
13 | Cc1c(C)c2c(c(C)c1O)CCC(C)(C(=O)O)O2 (stereo not drawn) [TROLOX] |  |  |  |  |  | 12
